Laboratory results from ChEMBL document CHEMBL2086373, “Identification and In-Vitro ADME Assessment of a Series of Novel Anti-Malarial Agents Suitable for Hit-to-Lead Chemistry” (ACS Med Chem Lett, 2012).
≈ marks a conversion by molar mass, not a printed value. Calls of active or inactive are those of the source. No cut-off for these calls is given here.

Legend:
[1] = test system: Plasmodium falciparum; assay: Antiplasmodium activity against chloroquine-sensitive Plasmodium falciparum NF54 assessed as inhibition of [3H[hypoxanthine incorporation; type: functional, organism-based
Method in brief: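 Run at Swiss TPH on P. falciparum NF54 (3D7 is a clone of it). Read-out is 3H-hypoxanthine incorporation. IC50 is the mean of ≥2 experiments.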

[2] = Kinetic solubility of the compound in phosphate buffered saline after 2 hrs at pH 7.4; type: physicochemical; conditions: read-out: Kinetic_solubility
Method in brief: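 Kinetic solubility measured in PBS, pH 7.4.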

[3] = […]-phosphate buffered saline partition coefficient, log D after 5 hrs by LC-UV analysis at pH 7.4; type: physicochemical; conditions: octan-1-ol/phosphate buffered saline
Method in brief: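 Log D from partition between octan-1-ol and phosphate-buffered PBS at pH 7.4.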

[4] = Apparent permeability of the compound from apical to basal side of human Caco2 cells at 10 uM after 60 mins; type: ADME, cell-based; conditions: Caco-2
Method in brief: (§1)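 Apical and basal chambers in HBSS, pH 7.4. Compound at 10 μM added to the donor side at time zero. Donor and acceptor chambers both sampled after 60 min at 37 °C. A>B permeability reported in 10^-6 cm/s, plus efflux ratio.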

[5] = Efflux ratio of apparent permeability across human Caco2 cells at 10 uM after 60 mins; type: ADME, cell-based; conditions: Caco-2; method in brief: as §1
[6] = test system: Plasmodium berghei; assay: Antimalarial activity against GFP-transfected Plasmodium berghei ANKA infected in mouse assessed as reduction in parasitemia at 50 mg/kg, sc administered QD for 4 days relative to vehicle-treated control; type: functional; parameters: scale not given: the % may be the effect or the level left; conditions: route subcutaneous
Method in brief: (§2)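 Peters 4-day test: 50 mg/kg given sc once daily for 4 days. Parasitemia reduction and survival days are compared against infected, untreated control animals.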

[7] = test system: Plasmodium berghei; assay: Antimalarial activity against GFP-transfected Plasmodium berghei ANKA infected in mouse assessed as change in host survival time at 50 mg/kg, sc administered QD for 4 days relative to untreated control; type: functional, organism-based; parameters: dose 50 mg/kg; method in brief: as §2
[8] = Metabolic stability in human hepatic microsomes assessed as % turnover at 1 uM after 40 mins by LC/MS/MS analysis; conditions: liver microsomes

| Structure (SMILES) | IC50 [1] [nM] | other results |
| --- | --- | --- |
| CCc1nnc(Sc2ncnc3sccc23)[nH]1 | 1160 | – |
| CCCCN1CN=C(Nc2nc(C)c3ccccc3n2)NC1 | 1580 | – |
| CCOc1nnc(C)c2c(C)n(-c3cccc(OC)c3)nc12 | 16000 | – |
| O=C(Cc1ccccc1)Nc1cccc2[nH]c(C(F)(F)F)nc12 | > 100000 | – |
| Cc1ccc(-n2nc3c(Cl)nnc(C)c3c2C)cc1 | 310 | – |
| Cc1ccc(S(=O)(=O)Nc2cccc3[nH]c(C(F)(F)F)nc23)cc1 | > 100000 | – |
| Cc1ccc(-n2nc3c(C)nnc(C)c3c2C)cc1 | > 100000 | – |
| c1ccn2c(Sc3ncnc4sccc34)nnc2c1 | 150 | solubility kinetic at 2 h [2]: 20 µM (≈ 5.71 µg/mL); logD at 5 h [3]: > 3.8; Papp A→B at 1 h, 10 µM [4]: 50 ×10⁻⁶ cm/s; efflux ratio at 1 h, 10 µM [5]: 0.28; Activity [6]: 34%; Activity [7]: inactive; % turnover at 40 min, 1 µM [8]: 50% |
| CCOc1ccc(-n2nc3c(Cl)nnc(C)c3c2C)cc1 | 340 | – |
| CC(=O)/N=C(/NC(C)=O)Nc1nc(C)c2cc(C)ccc2n1 | 3740 | – |
| COc1ccc(CNc2cccc3[nH]c(C)nc23)cc1 | 9900 | – |
| Cc1nnc(Cl)c2nn(-c3ccccc3)c(C)c12 | 430 | – |
| COc1ccc(CNc2cccc3[nH]c(C(F)(F)F)nc23)cc1 | 3930 | – |
| Cc1nnc(C)c2c(C)n(-c3ccc4c(c3)OCO4)nc12 | > 100000 | – |
| Cc1sc2ncnc(Sc3nnc4ccccn34)c2c1C | 460 | – |
| COc1cccc(-n2nc3c(C)nnc(C)c3c2C)c1 | > 100000 | – |
| Cc1nc(NC2=NCCC(=O)N2)nc2ccccc12 | > 100000 | – |
| Cc1nnc(Cl)c2nn(-c3cccc(Cl)c3)c(C)c12 | 280 | – |
| Cc1ccc(-n2c(Sc3ncnc4sccc34)nnc2N2CCCC2)cc1 | 150 | – |
| Cc1nnc(Cl)c2nn(-c3ccc(Cl)cc3)c(C)c12 | 420 | – |
| COc1nc(NC(=N)N)nc2ccc(C)cc12 | 740 | – |
| Cc1nnc(N2CCOCC2)c2nn(-c3ccccc3)c(C)c12 | > 100000 | – |
| c1ccc(-c2csc3ncnc(Sc4nnc5ccccn45)c23)cc1 | 2670 | – |
| Fc1ccc(CNc2cccc3[nH]c(C(F)(F)F)nc23)cc1 | 490 | solubility kinetic at 2 h [2]: < 5 µM; logD at 5 h [3]: 2; Papp A→B at 1 h, 10 µM [4]: 1.5 ×10⁻⁶ cm/s; efflux ratio at 1 h, 10 µM [5]: 0.43; % turnover at 40 min, 1 µM [8]: 19% |
| O=C(Nc1cccc2[nH]c(C(F)(F)F)nc12)c1ccc(Cl)cc1 | 10800 | – |
| Cn1c(Sc2ncnc3sccc23)nnc1C1CC1 | 1480 | – |
| Cc1sc2ncnc(Sc3nnc(C(F)(F)F)n3C)c2c1C | 5170 | – |
